Assay results reported in ChEMBL document CHEMBL4014310, “Selective IKur Inhibitors for the Potential Treatment of Atrial Fibrillation: Optimization of the Phenyl Quinazoline Series Leading to Clinical Candidate 5-[5-Phenyl-4-(pyridin-2-ylmethylamino)quinazolin-2-yl]pyridine-3-sulfonamide” (J Med Chem, 2017).
Calls of active or inactive are those of the source. The rule behind the calls is not given here.

Columns and labels:
[1] = Clearance in dog at 0.1 mg/kg, iv or 1 mg/kg, po; format: ADME, organism-based, Canis lupus familiaris; details: in vivo
Method in brief: (§1)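 Single-dose PK study in mouse and rat (2 mg/kg iv, 5 mg/kg po), cynomolgus monkey (1 mg/kg iv and po) and dog (0.1 mg/kg iv, 1 mg/kg po). Dosing vehicle was 1:4:5 EtOH/propylene glycol/PEG400. Clearance, Vss, half-life, Cmax, Tmax, AUC (μM h) and oral %F were derived from plasma levels.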

Oryctolagus cuniculus [2] = assay: Antiatrial fibrillation activity in methoxamine-sensitised rabbit assessed as increase in atrial effective refractory period at 0.17 mg/kg, iv administered as 1 min infusion relative to control; format: functional
Method in brief: (§2)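 Rabbit, iv infusion of compound in DMF (0.17 mg/mL) with a 0.17 mg/kg maintenance dose. AERP was normalized to DMF vehicle, with time counted from the start of the maintenance infusion. Tissues were collected after 30 min. n = 3 rabbits; means ± standard error.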

[3] = AUC in rat at 2 mg/kg, iv or 5 mg/kg, po; format: ADME, organism-based; details: in vivo; method in brief: as §1
[4] = Half life in mouse at 2 mg/kg, iv or 5 mg/kg, po; format: ADME, organism-based; details: in vivo; method in brief: as §1
[5] = Plasma concentration in methoxamine-sensitised rabbit at 1 mg/kg, iv administered as 30 mins infusion; format: ADME, organism-based, Oryctolagus cuniculus
[6] = Inhibition of IKs (unknown origin); parameters: species or system Homo sapiens
[7] = Volume of distribution at steady state in dog at 0.1 mg/kg, iv or 1 mg/kg, po; format: ADME, organism-based, Canis lupus familiaris; details: in vivo, read-out: Vdss
Method in brief: (§3)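 Single-dose PK in mouse and rat (2 mg/kg iv, 5 mg/kg po), cynomolgus monkey (1 mg/kg iv and po) and dog (0.1 mg/kg iv, 1 mg/kg po). Dosing vehicle was 1:4:5 EtOH/propylene glycol/PEG400. Parameters reported: clearance, Vss, half-life, Cmax, Tmax, AUC and oral bioavailability.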

[8] = AUC in cynomolgus monkey at 1 mg/kg, iv or 1 mg/kg, po; format: ADME, organism-based, Macaca fascicularis; details: in vivo; method in brief: as §1
[9] = Half life in cynomolgus monkey at 1 mg/kg, iv or 1 mg/kg, po; format: ADME, organism-based, Macaca fascicularis; details: in vivo; method in brief: as §1
[10] = Cmax in mouse at 2 mg/kg, iv or 5 mg/kg, po; format: ADME, organism-based; details: in vivo; method in brief: as §1
[11] = Ratio of drug level in Sprague-Dawley rat brain to plasma at 3 mg/kg, iv administered as 10 mins infusion by LC-MS/MS analysis; format: ADME, organism-based; details: brain and plasma, read-out: BPR
[12] = Plasma concentration in methoxamine-sensitised rabbit at 1 mg/kg, iv administered as 20 mins infusion; format: ADME, organism-based, Oryctolagus cuniculus
[13] = AUC in mouse at 2 mg/kg, iv or 5 mg/kg, po; format: ADME, organism-based; details: in vivo; method in brief: as §1
Oryctolagus cuniculus [14] = assay: Antiatrial fibrillation activity in methoxamine-sensitised rabbit assessed as increase in atrial effective refractory period at 1 mg/kg, iv administered as 30 mins infusion relative to control; format: functional
Method in brief: (§4)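 Rabbit, iv dosing at 1 or 3 mg/kg. AERP was measured at 10, 20 and 30 min time points as % prolongation, and plasma compound concentration was measured at the same time points and correlated with the AERP change.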

Oryctolagus cuniculus [15] = assay: Antiatrial fibrillation activity in methoxamine-sensitised rabbit assessed as plasma concentration required to show 10% increase in atrial effective refractory period at 0.17 mg/kg, iv administered as 30 mins infusion; format: functional, organism-based; method in brief: as §2
Salmonella typhimurium = assay: Genotoxicity in Salmonella typhimurium by Ames test; format: toxicity; details: salmonella enterica subsp. enterica serovar typhimurium
[16] = Inhibition of calcium channel (unknown origin); parameters: species or system Homo sapiens
Oryctolagus cuniculus [17] = assay: Antiatrial fibrillation activity in methoxamine-sensitised rabbit assessed as increase in atrial effective refractory period at 0.17 mg/kg, iv administered as 30 mins infusion relative to control; format: functional; method in brief: as §2
[18] = Clearance in cynomolgus monkey at 1 mg/kg, iv or 1 mg/kg, po; format: ADME, organism-based, Macaca fascicularis; details: in vivo; method in brief: as §1
Plasma [19] = assay: Plasma concentration in pacing-induced mongrel dog heart failure model at 0.1 mg/kg, po; format: ADME, organism-based, Canis lupus familiaris; details: in vivo
Method in brief: (§5)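 Simultaneous atrio-ventricular pacing dog model used to measure AF inducibility. Dogs were dosed orally at 0.1 mg/kg (n = 5) or 0.3 mg/kg (n = 6) in 10% EtOH/40% propylene glycol/50% PEG 400, and plasma concentration was measured alongside AF inductions and QTc.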

Plasma [20] = assay: Plasma concentration in pacing-induced mongrel dog heart failure model at 0.3 mg/kg, po; format: ADME, organism-based, Canis lupus familiaris; details: in vivo; method in brief: as §5
[21] = Tmax in cynomolgus monkey at 1 mg/kg, iv or 1 mg/kg, po; format: ADME, organism-based, Macaca fascicularis; details: in vivo; method in brief: as §3
[22] = Volume of distribution at steady state in rat at 2 mg/kg, iv or 5 mg/kg, po; format: ADME, organism-based; details: in vivo, read-out: Vdss; method in brief: as §3
[23] = Tmax in rat at 2 mg/kg, iv or 5 mg/kg, po; format: ADME, organism-based; details: in vivo; method in brief: as §3
[24] = Half life in dog at 0.1 mg/kg, iv or 1 mg/kg, po; format: ADME, organism-based, Canis lupus familiaris; details: in vivo; method in brief: as §1
Oryctolagus cuniculus [25] = assay: Antiatrial fibrillation activity in methoxamine-sensitised rabbit assessed as increase in atrial effective refractory period at 3 mg/kg, iv administered as 20 mins infusion relative to control; format: functional; method in brief: as §4
Oryctolagus cuniculus [26] = assay: Antiatrial fibrillation activity in methoxamine-sensitised rabbit assessed as increase in atrial effective refractory period at 3 mg/kg, iv administered as 10 mins infusion relative to control; format: functional; method in brief: as §4
Oryctolagus cuniculus [27] = assay: Antiatrial fibrillation activity in methoxamine-sensitised rabbit assessed as plasma concentration required to show increase in atrial effective refractory period at 0.17 mg/kg, iv measured 30 mins post infusion; format: functional, organism-based; method in brief: as §2
[28] = Volume of distribution at steady state in cynomolgus monkey at 1 mg/kg, iv or 1 mg/kg, po; format: ADME, organism-based, Macaca fascicularis; details: in vivo, read-out: Vdss; method in brief: as §3
Oryctolagus cuniculus [29] = assay: Antiatrial fibrillation activity in methoxamine-sensitised rabbit assessed as increase in atrial effective refractory period at 3 mg/kg, iv administered as 30 mins infusion relative to control; format: functional; method in brief: as §4
[30] = Oral bioavailability in dog at 1 mg/kg; format: ADME, organism-based, Canis lupus familiaris; details: in vivo; method in brief: as §3
[31] = Cmax in rat at 2 mg/kg, iv or 5 mg/kg, po; format: ADME, organism-based; details: in vivo; method in brief: as §1
[32] = Oral bioavailability in cynomolgus monkey at 1 mg/kg using crystalline form; format: ADME, organism-based, Macaca fascicularis; details: in vivo
Method in brief: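 Oral %F in cynomolgus monkey at 1 mg/kg po, with the compound given as a micronized crystalline suspension rather than the solution vehicle (iv reference dose 1 mg/kg).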

Oryctolagus cuniculus [33] = assay: Antiatrial fibrillation activity in methoxamine-sensitised rabbit assessed as increase in atrial effective refractory period at 0.17 mg/kg, iv measured 30 mins post infusion relative to control; format: functional; method in brief: as §2
[34] = Cmax in cynomolgus monkey at 1 mg/kg, iv or 1 mg/kg, po; format: ADME, organism-based, Macaca fascicularis; details: in vivo; method in brief: as §1
Canis familiaris = assay: Antiarrhythmic activity in mongrel dog heart failure model assessed as reduction in pacing-induced total atrial fibrillation duration at 0.1 to 0.3 mg/kg, po; format: functional, organism-based; details: Canis lupus familiaris
Method in brief: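 Simultaneous atrio-ventricular pacing dog model of atrial arrhythmia. Compound was given orally at 0.1 or 0.3 mg/kg in 10% EtOH/40% propylene glycol/50% PEG 400. AF inducibility was scored as mean number of AF inductions and total AF duration, with QTc monitored and plasma concentration measured. n = 7 control, 5 (0.1 mg/kg) and 6 (0.3 mg/kg) dogs.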

SMILES: NS(=O)(=O)c1cncc(-c2nc(NCc3ccccn3)c3c(-c4ccccc4)cccc3n2)c1 [BMS-919373]
- clearance [1]: 0.05 mL/min/kg
- Activity (Oryctolagus cuniculus [2]): 9.9%
- AUC [3]: 49 µM·h
- half-life [4]: 2 h
- concentration at 0.5 h [5]: 1300 nM
- IC50 [6]: > 10 µM
- Vd [7]: 0.2 L/kg
- AUC [8]: 11 µM·h
- half-life [9]: 4.6 h
- Cmax [10]: 4000 nM
- Kp at 10 min [11]: 0.1
- concentration at 20 min [12]: 1100 nM
- AUC [13]: 21 µM·h
- Activity (Oryctolagus cuniculus [14]): 10.7%
- Cp (Oryctolagus cuniculus [15]): 0.15 µM
- Activity (Salmonella typhimurium): Non-Toxic
- IC50 [16]: > 10 µM
- Activity (Oryctolagus cuniculus [17]): 12.7%
- clearance [18]: 3.2 mL/min/kg
- concentration (Plasma [19]): 470 nM
- concentration (Plasma [20]): 1840 nM
- Tmax [21]: 4.9 h
- Vd [22]: 0.9 L/kg
- Tmax [23]: 2.6 h
- half-life [24]: 51 h
- Activity (Oryctolagus cuniculus [25]): 16.2%
- Activity (Oryctolagus cuniculus [26]): 10.8%
- Cp (Oryctolagus cuniculus [27]): 0.09 µM
- Vd [28]: 1.2 L/kg
- Activity (Oryctolagus cuniculus [29]): 21.6 - 22%
- bioavailability [30]: 64%
- Cmax [31]: 7900 nM
- bioavailability [32]: 54%
- Activity (Oryctolagus cuniculus [33]): 11.4%
- Cmax [34]: 900 nM
- Activity (Canis familiaris): Active
